Data from paper PMC3447998 (Biochemistry, 2012).
“Also recorded” adds a separate entry of the source. One block for each compound: values may come before it. Where a SMILES comes first, the peptide text is derived from it. Where no end group is shown, it is not given here. The star is where a group is joined. X2 = C[N+](C)(C)[C@@H](CO)C(=O)*; X1 = C[N+]1(C)CCC[C@H]1C(=O)*

How the values were obtained:
recombinant human NRMT = target: T1, recombinant human NRMT (Homo sapiens, UniProt Q9BV86); test: Isothermal titration calorimetry; format: binding; conditions: 25°C, pH 8.0; for binding to recombinant human NRMT (in words): 10 residue RCC1 N-terminal peptides
T1 sequence (Q9BV86 1-223): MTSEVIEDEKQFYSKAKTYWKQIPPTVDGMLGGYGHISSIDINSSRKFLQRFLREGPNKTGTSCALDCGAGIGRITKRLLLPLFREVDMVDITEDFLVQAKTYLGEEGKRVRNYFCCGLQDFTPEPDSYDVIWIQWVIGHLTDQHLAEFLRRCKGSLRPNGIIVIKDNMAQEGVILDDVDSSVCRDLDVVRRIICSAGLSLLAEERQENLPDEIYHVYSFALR
Outline: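 Recombinant NRMT was dialyzed overnight at 4°C against 50 mM Tris, 50 mM potassium acetate, pH 8.0. Ten-residue RCC1 N-terminal peptides, unmodified or N-methylated, were dissolved in the same buffer. At 25°C, 100 µM enzyme was titrated with 800–1000 µM peptide, and binding curves were fitted.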

[1] = test system: recombinant NRMT (SPK-RCC1 substrate); test: In vitro product inhibition assay, SPK-RCC1 substrate; format: biochemical; conditions: increasing concentrations of product peptide; n=2
Outline: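 Recombinant NRMT methylated RCC1 protein substrates bearing SPK or PPK N-termini in vitro. Increasing concentrations of N-trimethylated SPK or N-dimethylated PPK RCC1 product peptides were present. The read-out was N-terminal methylation of the substrate protein, normalized to the lowest product-peptide condition.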

N-terminus of protein = conditions: yeast and mammals; ref [24],[25]; cited from earlier work
[2] = test system: endogenous NRMT (293LT cells); test: Co-precipitation of endogenous NRMT with FLAG-tagged substrate proteins; format: binding; conditions: C-terminally FLAG-tagged protein expressed in 293LT cells
Outline: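 C-terminally FLAG-tagged RCC1 or VRK2 expressed in 293LT cells, immunoprecipitated with anti-FLAG, and run on 10% polyacrylamide gel with Coomassie staining. On-bead material washed 3× with 100 mM ammonium bicarbonate (pH 8.0), then reduced, carbamidomethylated and digested with endoproteinase Glu-C (enzyme:protein 1:20). Peptides acidified to pH 3.5 and analysed by nano-LC-MS on C18 capillary columns.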

Compound: CC[C@H](C)[C@H](NC(=O)[C@H](CCCNC(=N)N)NC(=O)[C@H](CCCCN)NC(=O)[C@@H]1CCCN1C(=O)[C@@H]1CCC[N+]1(C)C)C(=O)N[C@@H](C)C(=O)N[C@@H](CCCCN)C(=O)N[C@@H](CCCNC(=N)N)C(=O)N[C@@H](CCCNC(=N)N)C(=O)N[C@@H](CO)C(=O)O [me2PPKRIAKRRS] (X1-PKRIAKRRS-OH; C-terminus assumed)
binding to recombinant human NRMT (in words) (recombinant human NRMT): bound to recombinant human NRMT with high affinity | concentration of efficient inhibition of N-terminal methylation of SPK-RCC1 [1]: 1.3 µM

Compound: CC[C@H](C)[C@H](NC(=O)[C@H](CCCNC(=N)N)NC(=O)[C@H](CCCCN)NC(=O)[C@@H]1CCCN1C(=O)[C@H](CO)[N+](C)(C)C)C(=O)N[C@@H](C)C(=O)N[C@@H](CCCCN)C(=O)N[C@@H](CCCNC(=N)N)C(=O)N[C@@H](CCCNC(=N)N)C(=O)N[C@@H](CO)C(=O)O [me3SPKRIAKRRS] (X2-PKRIAKRRS-OH; C-terminus assumed)
binding to recombinant human NRMT (in words) (recombinant human NRMT): bound to recombinant human NRMT with high affinity | concentration of efficient inhibition of N-terminal methylation of SPK-RCC1 [1]: 1.3 µM

Kd (recombinant human NRMT; Kd, bi-phasic titration curve, second phase): 136 nM
Compound: PPKRIAKRRS [PPKRIAKRRS]

Compound: PPQRIAKRRS
binding to recombinant human NRMT (in words) (recombinant human NRMT): very low affinity binding (in mM range, data not shown)

Compound: PWP1: protein with MNR-N-terminus
N-terminal acetylation reported (in words) (N-terminus of protein): reported to be N-terminally acetylated

Compound: SPQRIAKRRS
binding to recombinant human NRMT (in words) (recombinant human NRMT): very low affinity binding (in mM range, data not shown)

Compound: VRK2-FLAG: FLAG-tagged VRK2, possesses a P-P-K motif
capture / co-precipitation of endogenous NRMT (in words) [2]: efficiently captured endogenous NRMT | capture / co-precipitation of endogenous NRMT (in words) ([2]; listed as VRK2): captured more NRMT than the RCC1; also recorded: NRMT is co-precipitated
